Assay results: ChEMBL document CHEMBL1138981, “Synthesis and SAR of 1,2-trans-(1-hydroxy-3-phenylprop-1-yl)cyclopentane carboxamide derivatives, a new class of sodium channel blockers” (Bioorg Med Chem Lett, 2006)

Experiments:
[1] = target: Sodium channel protein type 9 subunit alpha (Homo sapiens, UniProt Q15858); assay: Inhibition of peripheral nerve sodium channel NaV1.7
[2] = target: T1, hERG (KCNH2) (Homo sapiens, UniProt Q12809); assay: (§1) Displacement of [35S]-labeled MK499 from hERG at 10 uM; details: probe [35S]-MK499
T1 sequence (Q12809 whole entry): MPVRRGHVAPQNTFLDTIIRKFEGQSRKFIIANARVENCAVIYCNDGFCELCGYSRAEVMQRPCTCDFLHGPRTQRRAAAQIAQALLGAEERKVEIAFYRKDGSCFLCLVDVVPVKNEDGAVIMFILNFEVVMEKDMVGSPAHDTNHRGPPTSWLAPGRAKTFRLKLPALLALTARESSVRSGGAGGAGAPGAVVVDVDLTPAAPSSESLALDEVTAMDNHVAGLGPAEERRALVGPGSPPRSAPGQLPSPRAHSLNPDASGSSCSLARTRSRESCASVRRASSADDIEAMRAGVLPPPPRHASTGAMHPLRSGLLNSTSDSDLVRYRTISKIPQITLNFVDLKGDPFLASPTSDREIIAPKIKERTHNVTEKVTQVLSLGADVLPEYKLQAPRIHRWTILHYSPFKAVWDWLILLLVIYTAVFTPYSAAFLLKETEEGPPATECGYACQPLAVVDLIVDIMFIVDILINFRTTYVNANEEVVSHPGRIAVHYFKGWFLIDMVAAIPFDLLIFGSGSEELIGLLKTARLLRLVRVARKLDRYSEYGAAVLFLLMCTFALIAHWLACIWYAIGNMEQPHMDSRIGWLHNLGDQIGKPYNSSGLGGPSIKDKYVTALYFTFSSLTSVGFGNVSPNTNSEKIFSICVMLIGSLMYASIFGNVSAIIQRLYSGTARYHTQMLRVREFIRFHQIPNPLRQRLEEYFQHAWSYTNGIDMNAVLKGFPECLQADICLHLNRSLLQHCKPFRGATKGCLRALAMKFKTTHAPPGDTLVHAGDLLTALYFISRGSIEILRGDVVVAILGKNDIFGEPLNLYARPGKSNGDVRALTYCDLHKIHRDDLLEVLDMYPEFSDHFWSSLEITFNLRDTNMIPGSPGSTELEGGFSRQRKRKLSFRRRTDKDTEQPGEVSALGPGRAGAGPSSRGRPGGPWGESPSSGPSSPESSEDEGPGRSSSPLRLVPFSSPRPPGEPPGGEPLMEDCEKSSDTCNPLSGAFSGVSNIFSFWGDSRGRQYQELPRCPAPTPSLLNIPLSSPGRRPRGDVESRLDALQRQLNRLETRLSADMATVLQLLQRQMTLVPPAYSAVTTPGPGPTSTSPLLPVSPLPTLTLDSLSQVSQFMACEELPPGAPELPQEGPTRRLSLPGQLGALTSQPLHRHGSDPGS

[3] = test system: Liver microsomes; assay: (§2) Stability in human liver microsome after 1 hr; type: ADME; details: microsomes, 1 h
[4] = test system: Rattus norvegicus; assay: (§3) Oral bioavailability in rat; type: ADME, organism-based; details: in vivo
[5] = Plasma clearance in rat at 1 mg/kg, iv; type: ADME, organism-based; parameters: dose 1 mg/kg, route intravenous
[6] = (§4) Half life in rat at 1 mg/kg, iv; type: ADME, organism-based; parameters: dose 1 mg/kg, route intravenous; details: in vivo
[7] = test system: Rattus norvegicus; assay: (§5) Cmax in rat at 3 mg/kg, po; type: ADME, organism-based; parameters: dose 3 mg/kg, route oral; details: in vivo
[8] = test system: Rattus norvegicus; assay: AUC in rat at 3 mg/kg, po; type: ADME, organism-based, Plasma; parameters: dose 3 mg/kg, route oral; details: in vivo
[9] = test system: Rattus norvegicus; assay: Anti-allodynic efficacy in rat chronic pain model at 3 mg/kg, po; type: ADME, organism-based; parameters: dose 3 mg/kg, route oral; details: in vivo
In short: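 Chronic inflammatory pain induced in rats by intradermal injection of complete Freund's adjuvant (CFA). The read-out was reversal of CFA-induced allodynia after oral dosing.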

[10] = target: Voltage-gated inwardly rectifying potassium channel KCNH2 (Homo sapiens, UniProt Q12809); assay: as §1; details: 10 µM
Voltage-gated inwardly rectifying potassium channel KCNH2, sequence (Q12809 whole entry): as above

[11] = as §2; type: ADME, microsomes; details: liver microsomes, read-out: Stability
[12] = as §3; type: ADME, organism-based; details: in vivo
[13] = Cmax in rat at 2 mg/kg, po; type: ADME, organism-based; parameters: dose 2 mg/kg, route oral; details: in vivo
[14] = test system: Rattus norvegicus; assay: AUC in rat at 2 mg/kg, po; type: ADME, organism-based, Plasma; parameters: dose 2 mg/kg, route oral; details: in vivo
[15] = test system: Rattus norvegicus; assay: as §4; type: ADME, organism-based; parameters: dose 1 mg/kg, route intravenous; details: in vivo
[16] = as §5; type: ADME, organism-based; parameters: dose 3 mg/kg, route oral; details: in vivo
[17] = target: T1, hERG (KCNH2); assay: Displacement of [35S]-labeled MK499 from hERG at 1 uM; details: probe [35S]-MK499

Sodium channel protein type 9 subunit alpha, sequence (Q15858 whole entry): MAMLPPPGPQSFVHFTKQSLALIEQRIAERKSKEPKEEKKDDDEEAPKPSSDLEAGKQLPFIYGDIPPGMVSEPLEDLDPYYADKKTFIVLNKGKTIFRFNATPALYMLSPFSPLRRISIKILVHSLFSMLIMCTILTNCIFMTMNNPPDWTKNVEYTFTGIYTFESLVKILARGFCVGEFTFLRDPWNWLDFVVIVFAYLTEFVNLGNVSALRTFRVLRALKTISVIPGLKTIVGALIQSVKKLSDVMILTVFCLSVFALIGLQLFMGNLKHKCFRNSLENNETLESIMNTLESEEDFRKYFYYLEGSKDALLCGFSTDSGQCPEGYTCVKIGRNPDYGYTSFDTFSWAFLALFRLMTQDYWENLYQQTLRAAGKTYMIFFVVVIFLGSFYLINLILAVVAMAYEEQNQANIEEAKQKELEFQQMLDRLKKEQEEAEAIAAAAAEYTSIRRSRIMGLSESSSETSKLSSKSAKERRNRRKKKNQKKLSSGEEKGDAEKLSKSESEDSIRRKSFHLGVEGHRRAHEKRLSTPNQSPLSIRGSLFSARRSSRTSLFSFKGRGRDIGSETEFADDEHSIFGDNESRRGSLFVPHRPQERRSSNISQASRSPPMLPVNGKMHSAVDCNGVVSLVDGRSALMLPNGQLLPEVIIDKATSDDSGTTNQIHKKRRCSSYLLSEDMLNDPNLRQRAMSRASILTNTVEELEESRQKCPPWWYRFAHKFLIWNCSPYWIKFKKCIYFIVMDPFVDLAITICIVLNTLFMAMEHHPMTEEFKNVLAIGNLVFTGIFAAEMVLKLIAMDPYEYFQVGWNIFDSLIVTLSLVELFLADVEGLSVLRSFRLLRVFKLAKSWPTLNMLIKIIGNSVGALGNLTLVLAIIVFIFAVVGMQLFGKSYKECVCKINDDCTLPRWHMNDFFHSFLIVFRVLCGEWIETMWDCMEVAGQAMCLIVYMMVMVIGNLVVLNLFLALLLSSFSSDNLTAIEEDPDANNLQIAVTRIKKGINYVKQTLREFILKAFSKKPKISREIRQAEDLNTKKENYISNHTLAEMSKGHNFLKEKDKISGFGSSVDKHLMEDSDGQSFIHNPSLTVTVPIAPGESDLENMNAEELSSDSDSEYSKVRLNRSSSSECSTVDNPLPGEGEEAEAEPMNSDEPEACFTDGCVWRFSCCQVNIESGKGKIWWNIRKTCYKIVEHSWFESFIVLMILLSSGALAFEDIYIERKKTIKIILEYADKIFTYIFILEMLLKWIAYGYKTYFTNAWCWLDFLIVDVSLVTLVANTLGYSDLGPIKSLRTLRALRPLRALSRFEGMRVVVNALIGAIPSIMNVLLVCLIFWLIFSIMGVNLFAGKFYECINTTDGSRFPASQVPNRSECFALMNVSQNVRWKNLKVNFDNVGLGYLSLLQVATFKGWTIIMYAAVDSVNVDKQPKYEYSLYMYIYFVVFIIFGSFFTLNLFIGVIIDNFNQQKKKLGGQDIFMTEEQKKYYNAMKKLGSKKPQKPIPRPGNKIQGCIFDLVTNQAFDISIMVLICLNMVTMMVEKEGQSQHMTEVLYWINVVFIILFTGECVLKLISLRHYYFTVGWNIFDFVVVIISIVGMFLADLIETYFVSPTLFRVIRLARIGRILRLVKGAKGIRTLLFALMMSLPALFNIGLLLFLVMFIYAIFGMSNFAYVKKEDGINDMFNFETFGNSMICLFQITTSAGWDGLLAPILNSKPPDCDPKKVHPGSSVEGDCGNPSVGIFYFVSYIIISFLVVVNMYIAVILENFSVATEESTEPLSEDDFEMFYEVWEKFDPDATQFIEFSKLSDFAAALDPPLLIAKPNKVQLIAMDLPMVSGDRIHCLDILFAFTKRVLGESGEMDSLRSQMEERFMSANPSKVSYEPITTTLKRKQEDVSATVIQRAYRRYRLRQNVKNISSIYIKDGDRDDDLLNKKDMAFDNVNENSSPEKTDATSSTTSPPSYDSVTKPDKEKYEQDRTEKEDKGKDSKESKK

| SMILES | IC50 [1] [nM] | inhibition at 10 µM [2] [%] | also measured |
| --- | --- | --- | --- |
| O=C(NCc1ccccc1)[C@@H]1CCC[C@H]1C(O)CCc1ccc(OC(F)(F)F)cc1 (stereo in doubt; 13B) | 360 | 60 | Stability [3]: 49%; F [4]: 65%; clearance [5]: 9 mL/min/kg; half-life [6]: 1.6 h; Cmax [7]: 2300 nM; AUC [8]: 9 µM·h; Efficacy [9]: 31% |
| O=C(NCc1ccccc1)[C@@H]1CCC[C@H]1C(O)CCc1ccccc1 (relative stereo) | > 3000 | – | – |
| O=C(NCc1ccccc1C(F)(F)F)[C@@H]1CCC[C@H]1C(O)CCc1cccc(OC(F)(F)F)c1 (relative stereo) | 440 | 78 | – |
| O=C(NCc1cc(Cl)cc(Cl)c1)[C@@H]1CCC[C@H]1C(O)CCc1cccc(OC(F)(F)F)c1 (relative stereo) | 440 | 87 | – |
| CN(Cc1ccccc1)C(=O)[C@@H]1CCC[C@H]1C(=O)NCc1ccc(OC(F)(F)F)cc1 (relative stereo) | 1490 | – | – |
| OC(CCc1ccccc1)[C@@H]1CCC[C@H]1OCCc1ccc(OC(F)(F)F)cc1 (relative stereo) | > 3000 | 70 | – |
| O=S(=O)(NC[C@@H]1CCC[C@H]1C(O)CCc1ccccc1)c1cc(Cl)cc(Cl)c1 (relative stereo) | > 3000 | 90 | – |
| CS(=O)(=O)c1ccc(CCC(O)[C@@H]2CCC[C@H]2C(=O)NCc2ccc(OC(F)(F)F)cc2)cc1 (relative stereo) | > 3000 | – | – |
| OC(CCc1ccccc1)[C@@H]1CCC[C@H]1OCCc1cc(Cl)cc(Cl)c1 (relative stereo) | > 3000 | 40 | – |
| O=C(NCc1ccccc1)[C@@H]1CCC[C@H]1C(O)CCc1cccc(OC(F)(F)F)c1 (relative stereo) | 230 | 89 | – |
| COc1ccc(CCC(O)[C@@H]2CCC[C@H]2C(=O)NCc2cc(Cl)cc(Cl)c2)cc1 (relative stereo) | 1210 | 70 | – |
| O=C(NCc1ccccc1)[C@@H]1CCC[C@H]1C(O)CCc1ccccc1OC(F)(F)F (relative stereo) | 320 | 92 | – |
| O=S(=O)(NC[C@@H]1CCC[C@H]1C(O)CCc1ccccc1)c1ccc(OC(F)(F)F)cc1 (relative stereo) | 630 | 90 | – |
| OC(CCc1ccccc1)[C@@H]1CCC[C@H]1COCc1ccc(OC(F)(F)F)cc1 (relative stereo) | 820 | 65 | – |
| O=C(NCc1cc(Cl)cc(Cl)c1)[C@@H]1CCC[C@H]1C(O)CCc1ccccc1OC(F)(F)F (relative stereo) | 1150 | 73 | – |
| O=C(NCc1ccccc1)[C@@H]1CCC[C@H]1C(O)CCc1ccc(OC(F)(F)F)cc1 (stereo in doubt; 13A) | 520 | – | Inhibition [10]: 68% |
| OC(CCc1ccccc1)[C@@H]1CCC[C@H]1COCc1cc(Cl)cc(Cl)c1 (relative stereo) | 1110 | 59 | – |
| O=C(NCc1cc(Cl)cc(Cl)c1)[C@@H]1CCC[C@H]1C(O)CCc1ccc(OC(F)(F)F)cc1 (relative stereo) | 870 | 93 | – |
| CN(Cc1ccc(-c2ccccc2S(N)(=O)=O)cc1)C(=O)[C@@H]1CCC[C@H]1C(=O)NCc1ccc(OC(F)(F)F)cc1 (relative stereo) | 290 | 54 | remaining at 1 h [11]: 4%; bioavailability [12]: 44%; clearance [5]: 14 mL/min/kg; half-life [6]: 1 h; Cmax [13]: 1000 nM; AUC [14]: 1.8 µM·h; Efficacy [9]: 43% |
| O=C(NCc1ccccc1)[C@@H]1CCC[C@H]1C(O)CCc1ccc(OC(F)(F)F)cc1 (stereo in doubt; 13) | 640 | – | Inhibition [10]: 52%; Stability [3]: 13%; F [4]: 40%; T1/2 [15]: 1.6 h; Cmax [16]: 1900 nM; AUC [8]: 5.3 µM·h; Efficacy [9]: 25% |
| O=C(NCc1cc(Cl)cc(Cl)c1)[C@@H]1CCC[C@H]1C(O)CCc1ccccc1 (relative stereo) | 980 | 91 | – |
| O=C(NC[C@@H]1CCC[C@H]1C(O)CCc1ccccc1)c1cc(Cl)cc(Cl)c1 (relative stereo) | > 3000 | 79 | – |
| O=C(NC[C@@H]1CCC[C@H]1C(O)CCc1ccccc1)c1ccc(OC(F)(F)F)cc1 (relative stereo) | 330 | 84 | inhibition at 1 µM [17]: 45% |
